Screening results: PubChem BioAssay, The Scripps Research Institute Molecular Screening Center
An excerpt weighted towards active compounds, which were near 0.58% of everything screened.
V1aR counter = agonists of human V1a receptor, primary screen, counter-screen for OXTR agonist project, fluorescence, CHO-V1R cells; Fluo-8 calcium fluorescence, agonist mode; 0% DMSO, 100% 3 nM vasopressin; activation, % at 3 µM; hit rate 0.25% among 320,000; AID 2797, 2010;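 active = activation above the mean activation of all tested compounds plus 3 SD, per screening run, cut at about 20% in these data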;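 also: signal is peak over basal fluorescence ratio across a 100 second FLIPR read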
Target sequence (P37288 whole entry, looked up): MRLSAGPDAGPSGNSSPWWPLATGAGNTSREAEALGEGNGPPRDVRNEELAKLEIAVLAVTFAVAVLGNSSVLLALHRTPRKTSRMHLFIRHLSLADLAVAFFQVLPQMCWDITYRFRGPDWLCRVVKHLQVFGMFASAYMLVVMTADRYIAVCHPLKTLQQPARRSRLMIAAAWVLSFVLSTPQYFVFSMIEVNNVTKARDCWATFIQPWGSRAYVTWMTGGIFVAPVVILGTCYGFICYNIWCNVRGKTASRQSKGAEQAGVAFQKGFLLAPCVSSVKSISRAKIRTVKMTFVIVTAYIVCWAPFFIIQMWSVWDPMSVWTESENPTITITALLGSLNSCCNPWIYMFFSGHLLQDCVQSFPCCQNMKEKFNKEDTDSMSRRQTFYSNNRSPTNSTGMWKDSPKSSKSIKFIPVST
TRPN1 ag = zebrafish TRPN1 channel agonists, primary screen, cell-based, HEK293, calcium fluorescence. transient receptor potential cation channel N1 (TRPN1/NompC), Danio rerio. HEK293 zebrafish TRPN1-YFP, Fluo-8 calcium fluorescence; 100% = response to 87 µM carbachol. activation, % at 3 µM. hit rate 0.18% among 220,000;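 active = activation above its plate's cutoff, the mean activation of test wells on that plate plus 3 SD, cut at about 19% in these data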;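 also: 0% = DMSO alone and 100% = 87 µM carbachol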
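Material: zebrafish TRPN1-YFP in HEK293 cells. Doses: one dose of 3 µM, 0.3% DMSO. Incubation: dye 1 h 37 °C plus 30 min RT. Measured by: intracellular calcium fluorescence with Fluo-8.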
TRPML3 agonist = human TRPML3 channel agonists, primary screen, cell-based, HEK293 TRPML3-YFP, Fluo-8 calcium fluorescence, 3 µM. Mucolipin-3 (Homo sapiens), Q8TDD5. hit rate 0.29% among 220,000. 100% = the carbachol control signal. activation, % at 3 µM. AID 1448, 2008;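 active = activation above its plate's cutoff, the mean activation of the plate's test wells plus 3 SD, cut at about 12% in these data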;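 also: 0% = DMSO only wells and 100% = carbachol wells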
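Test system – HEK293 line with stable expression of human TRPML3-YFP channel · Control set – carbachol 87 µM final as high control (100%), DMSO as low control (0%) · Signal – Fluo-8 calcium dye fluorescence, ex 470-495, em 515-575 nm · Incubation – 1-h 37 °C dye load, 5-s basal, 120-s post-compound reads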
OXTR potentiator = human OXTR potentiators, primary screen, fluorescence, CHO-OTR cells, Fluo-8 calcium. Oxytocin receptor (Homo sapiens), P30559. Fluo-8 calcium fluorescence, potentiator mode; 0% = oxytocin EC15, 100% = EC100. activation, % at 3 µM. hit rate 0.061% among 320,000. AID 2445, 2010;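 active = activation above that plate's cutoff, the mean activation of tested compounds plus 3 SD, cut at about 6.6% in these data, passing the limit was not always enough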;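 also: 100% uses oxytocin at 75 nM as the full agonist control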
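System: human OTR in CHO cells; Also added: sub-maximal oxytocin, roughly EC15; Timing: compound 6 min at room temperature before oxytocin, 100 s read; Technique: Fluo-8 intracellular calcium fluorescence, ex 470-495, em 515-575 nm; Controls: oxytocin EC15 low and EC100 high; Replication: singlicate.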
OXTR agonist = human OXTR agonists, primary screen, fluorescence, CHO-OTR cells, Fluo-8 calcium | activation, % at 3 µM | AID 2435, 2010 | Oxytocin receptor (Homo sapiens), P30559 | hit rate 0.32% among 320,000 | Fluo-8 calcium fluorescence; normalized: DMSO 0%, oxytocin 100%;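 active = activation above the mean of all tested compounds plus 3 SD, cutoff set per screening run, cut at about 20% in these data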;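 also: peak over basal fluorescence ratio from a 100 s FLIPR kinetic read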
TRPN1 ag 2 = zebrafish TRPN1 channel agonists, counter-screen for TRPML3 agonist project, cell-based, HEK293 TRPN1-YFP, Fluo-8 calcium; shares compounds with TRPML3 agonist; Fluo-8 calcium fluorescence; scaled: carbachol wells 100%, DMSO wells 0%; activation, % at 3 µM; hit rate 10% among 310; AID 1525, 2009;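 active = mean activation over replicates above a set limit taken from the earlier TRPN1 channel primary screen, cut at about 19% in these data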;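 also: 100% = carbachol and 0% = 0.3% DMSO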
TRPML3 ag conf = human TRPML3 channel agonists, confirmation, cell-based, HEK293 TRPML3-YFP, Fluo-8 calcium, triplicate. activation, % at 3 µM. Fluo-8 calcium fluorescence; 100% set by carbachol, 0% by DMSO. shares compounds with TRPML3 agonist. hit rate 80% among 310;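 active = activation above a set limit derived from the earlier primary screen, cut at about 12% in these data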
* hit, by the source's call.

Results for CCC[C@H]1NC(=O)[C@H](C)N(C)C(=O)C(C)(C)C(=O)C(C)NC(=O)[C@H](Cc2ccc(OC)cc2)N(C)C(=O)[C@H](C(C)C)N(C)C(=O)CNC(=O)[C@H](CC(C)C)N(C)C(=O)CNC(=O)[C@H]([C@@H](C)CC)OC(=O)[C@H]1C (stereo partly drawn) ?
V1aR counter: -0.4; OXTR potentiator: 0.0; OXTR agonist: -0.1

How did OCC[C@@H]1C[C@@H](O)[C@H](O)[C@@]2(CCCCO2)O1 do in these assays?
V1aR counter: 0.5; OXTR potentiator: -0.6; OXTR agonist: 1.0

What do the screens show for `CCOC(=O)CSc1n[nH]c(NC(C)=O)n1`?
V1aR counter: 0.3; TRPN1 ag: 0.8; TRPML3 agonist: 1.2; OXTR potentiator: 4.4; OXTR agonist: 0.2

What do the screens show for `COc1ccc(C(=O)/C=C2\Sc3ccccc3N2C)cc1`?
V1aR counter: -0.9; TRPN1 ag: -2.1; TRPML3 agonist: -0.9; OXTR potentiator: -5.3; OXTR agonist: -1.3

Results for O=S(=O)(Oc1ccccc1N1CCCCC1)c1ccccc1 ?
V1aR counter: 0.4; TRPN1 ag: -0.8; TRPML3 agonist: 12.8*; OXTR potentiator: -7.7; OXTR agonist: -3.4; TRPN1 ag 2: -1.3; TRPML3 ag conf: 13.5*

Results for CCOC(=O)c1sc(NC(=O)c2cc(-c3ccc(C)cc3)nc3ccccc23)c(C#N)c1C ?
V1aR counter: 0.0; TRPN1 ag: 0.0; TRPML3 agonist: 0.1; OXTR potentiator: 5.9; OXTR agonist: 2.4

What do the screens show for `CN(C)c1ccc(/C=C(/C(=O)c2ccc(Cl)cc2Cl)n2cncn2)cc1`?
V1aR counter: 28.8*; TRPN1 ag: 15.1; TRPML3 agonist: 11.6*; OXTR potentiator: -14.3; OXTR agonist: 21.5*; TRPN1 ag 2: 21.9*; TRPML3 ag conf: 11.9*

Results for CCCOc1cc(C)c(Cl)cc1S(=O)(=O)N(CC)CC ?
V1aR counter: -1.7; TRPN1 ag: -2.1; TRPML3 agonist: 25.9*; OXTR potentiator: -9.3; OXTR agonist: -1.6; TRPN1 ag 2: -2.5; TRPML3 ag conf: 97.0*

What do the screens show for `C#CCOCCOCCOCCNc1nc(N2CCN(C(=O)CCCCCCCCCCNC(=O)[C@@H](CCC(=O)O)n3cc(CCCCCN)nn3)CC2)nc(N2CCN(C(=O)CCCCCCCCCCNC(=O)[C@H]([C@@H](C)CC)n3cc(CCCCCN)nn3)CC2)n1`?
V1aR counter: 12.1; OXTR potentiator: -12.9; OXTR agonist: 15.2

What do the screens show for `COc1ccc(C(=O)NC(=S)NNC(=O)c2cccc(C)c2)cc1`?
V1aR counter: 94.7*; OXTR potentiator: -19.3; OXTR agonist: 69.9*

What do the screens show for `COc1ccc(N2CCN(CCNC(=O)Nc3ccc(C)c(Cl)c3)CC2)cc1`?
V1aR counter: 11.7; OXTR potentiator: -18.8; OXTR agonist: 18.4

Results for CCOC(=O)C1=C(COC(=O)c2cc(Br)c(Br)s2)NC(=O)NC1C (stereo not drawn) ?
V1aR counter: 1.3; OXTR potentiator: 7.4; OXTR agonist: -0.7

Results for CCC1CCCCN1S(=O)(=O)c1ccc(S(=O)(=O)N(Cc2cccs2)C2CC2)cc1 (stereo not drawn) ?
V1aR counter: 2.2; TRPN1 ag: 8.4; TRPML3 agonist: 94.7*; OXTR potentiator: -11.3; OXTR agonist: 2.4; TRPN1 ag 2: 13.9; TRPML3 ag conf: 112.2*

What do the screens show for `COCC(=O)Oc1c(S(=O)(=O)c2ccccc2)c(C)nn1C(C)(C)C`?
V1aR counter: 0.7; OXTR potentiator: -1.2; OXTR agonist: 0.9

Results for O=C1NCC(c2ccccc2)C1C(=O)N/N=C\c1ccc(-c2ccc(Cl)c(Cl)c2)o1 (stereo not drawn) ?
V1aR counter: 0.6; TRPN1 ag: -0.6; TRPML3 agonist: -0.6; OXTR potentiator: -5.4; OXTR agonist: -0.4

What do the screens show for `Cc1ccccc1S(=O)(=O)c1c(C)cc(C)n(C(C)C)c1=O`?
V1aR counter: -2.6; TRPN1 ag: -1.9; TRPML3 agonist: 30.4*; OXTR potentiator: 4.5; OXTR agonist: -1.8; TRPN1 ag 2: -3.3; TRPML3 ag conf: 34.5*

Results for COc1ccc(/C=C(/NC(=O)c2ccco2)C(=O)N2CCCCCC2)cc1OC ?
V1aR counter: 11.7; OXTR potentiator: -7.3; OXTR agonist: 13.4

What do the screens show for `O=S(=O)(c1ccc2ccccc2c1)N1CCCCCC1`?
V1aR counter: -1.3; TRPN1 ag: -1.7; TRPML3 agonist: 80.5*; OXTR potentiator: -10.2; OXTR agonist: -1.6; TRPN1 ag 2: 0.1; TRPML3 ag conf: 62.4*

How did COc1ccccc1C1CN=NC12CCCc1ccccc1C2=O (stereo not drawn) do in these assays?
V1aR counter: -0.7; TRPN1 ag: -1.5; TRPML3 agonist: 24.1*; OXTR potentiator: -7.4; OXTR agonist: -2.0; TRPN1 ag 2: -0.1; TRPML3 ag conf: 91.1*

Results for CCC1CCCCN1S(=O)(=O)c1ccc(S(=O)(=O)N(Cc2ccccn2)CC2CCCO2)cc1 (stereo not drawn) ?
V1aR counter: 1.1; TRPN1 ag: 0.0; TRPML3 agonist: 28.4*; OXTR potentiator: -8.3; OXTR agonist: 1.5; TRPN1 ag 2: 2.2; TRPML3 ag conf: 95.6*

How did O=C(Nc1ccn(-c2ccccc2)n1)c1ccc(S(=O)(=O)N2CCCCCC2)cc1 do in these assays?
V1aR counter: 1.9; TRPN1 ag: 3.4; TRPML3 agonist: 53.4*; OXTR potentiator: -6.6; OXTR agonist: -0.2; TRPN1 ag 2: 6.1; TRPML3 ag conf: 60.6*

What do the screens show for `CC(C)CCN(C(=O)c1cc(=O)[nH]c2ccccc12)c1c(N)n(Cc2ccccc2)c(=O)[nH]c1=O`?
V1aR counter: -0.9; OXTR potentiator: 2.5; OXTR agonist: -0.3

How did COc1cc(/C=C2\SC(=S)N(c3cccnc3)C2=O)ccc1O do in these assays?
V1aR counter: 26.4*; TRPN1 ag: 20.8*; TRPML3 agonist: 5.9; OXTR potentiator: -10.3; OXTR agonist: 24.3*

How did CCc1ccc(OCCNc2cc(N3CCNC(C)C3)ccc2[N+](=O)[O-])cc1 (stereo not drawn) do in these assays?
V1aR counter: 11.0; OXTR potentiator: -6.7; OXTR agonist: 18.4

Results for Oc1ccc(Cl)cc1CNCc1ccc(F)c(F)c1 ?
V1aR counter: 15.4; OXTR potentiator: -15.5; OXTR agonist: 18.0
